Apaf-1 inh = blocks human Apaf-1 apoptosome activity. reconstituted apoptosome caspase-3 activity, DEVD-Rh110 fluorescence. hit rate 0.71% among 330,000. inhibition, % at 20 µM; active = inhibition of at least 40% at 20 µM
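Assay system: Apoptosome proteins | Medium: pH 7.5 Hepes buffer with CHAPS, BSA, DTT | Also added: Cytochrome c and DEVD-Rh110 substrate | Times: 30 min plus 50 min, RT | Detection: Rhodamine 110 fluorescence at Ex 480/Em 540 nm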
CTSL1 counter = blocks F. hepatica cathepsin L1 in PFM18AAP counter-screen; recombinant F. hepatica cathepsin L1, Z-Leu-Arg-MCA fluorescence; inhibition, % at 5.96 µM; hit rate 0.49% among 300,000;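 active = inhibition above the mean of all tested compounds plus 3 SD, set per screening campaign, cut at about 17% in these data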
PAD4 FP inh = PAD4 (human) enzyme inhibition | recombinant PAD4, RCA probe fluorescence polarization | inhibition, % at 6.36 µM | hit rate 0.41% among 330,000;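 active = percent inhibition above a cutoff equal to the mean of all tested compounds plus 3 SD, cut at about 15% in these data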
TDP2 inh = blocks human TDP2 phosphodiesterase activity; hit rate 0.34% among 370,000; recombinant TDP2, T5PNP hydrolysis, p-nitrophenol absorbance 415 nm; AID 720702; inhibition, % at 12.8 µM;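 active = inhibition above the mean of all tested compounds plus 3 SD, set per campaign, cut at about 25% in these data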
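Test system: Human TDP2 enzyme | Reagent: 5 mM T5PNP | Compound dosing: 12.8 µM single point, 1% DMSO | Incubation: Enzyme reaction with compound for 2 h at 37 °C | Technique: p-Nitrophenol epi absorbance | Read-out: % inhibition relative to enzyme-containing and enzyme-free wells | Benchmarks: High control without enzyme, low control DMSO plus TDP2 | Replicates: Singlicate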
GSTO1 counter = counter-screen for RBBP9 inhibitors: inhibitors of human GSTO1; AID 1974; recombinant GSTO1, activity-based probe fluorescence polarization; hit rate 1.1% among 300,000; inhibition, % at 5.96 µM; P78417;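 active = inhibition above the campaign mean inhibition plus 3 SD, cut at about 35% in these data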
PAD4 confirm = PAD4 (human) inhibition, confirmed. shares compounds with PAD4 FP inh. inhibition, % at 6.36 µM. hit rate 28% among 1,200. recombinant PAD4, RCA probe fluorescence polarization;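 active = mean inhibition across replicates above the hit cutoff set by the earlier primary screen, cut at about 15% in these data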;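 note: inhibitors block active-site labeling by the probe so polarization falls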
Each line names hits and unclear results; the compound was inactive in the other large screens (follow-up assays come after a bar, where shown). Compounds with a hit are over-represented: about 1.8% of the library has one in this group of screens.

Clc1ccc(-n2c(SCc3cccc4ccccc34)nnc2-c2ccco2)cc1	none (no result: Apaf-1 inh, CTSL1 counter, PAD4 FP inh, GSTO1 counter)
O=C(O)CSCC(=O)Nc1ccc(-c2nc3ccccc3s2)cc1	PAD4 FP inh 30 | PAD4 confirm 31
CCNC(=S)NNC(=O)c1csc(C)c1	PAD4 FP inh 93 | PAD4 confirm inactive
CC(=O)N1CCN(c2ccc(NCc3cccs3)cc2)CC1	PAD4 FP inh 17 | PAD4 confirm inactive
c1ccc(C[n+]2csc3ccccc32)cc1	PAD4 FP inh 23 | PAD4 confirm 34
COC(=O)[C@H]1C[C@@]2(C)c3ccccc3N(C(=O)OC(C)(C)C)[C@H]2N1C(=O)OC(C)(C)C	none (no result: Apaf-1 inh, CTSL1 counter, PAD4 FP inh, GSTO1 counter)
Cc1nn2c(nc1=O)SCC(c1ccccc1)=N2	PAD4 FP inh 18 | PAD4 confirm inactive
CCNc1nc(NCC)nc(N(C#N)CCOc2ccccc2)n1	none
Cc1cc(N(C)NC(=S)Nc2ccccc2)nc(C)n1	PAD4 FP inh 52 | PAD4 confirm inactive
O=C(CN1CCOCC1)Nc1nc2ccc(Br)cc2s1	PAD4 FP inh 17 | PAD4 confirm inactive
COCc1cc(N2CCN(C(=O)OC(C)(C)C)C[C@H]2C)ccc1Br	none (no result: Apaf-1 inh, CTSL1 counter, PAD4 FP inh, GSTO1 counter)
O=C(CSC1=NCCS1)Nc1nc2ccccc2s1	PAD4 FP inh 17 | PAD4 confirm inactive
Cc1ccccc1NC(=O)[C@@H]1CC(=O)O[C@@H]1c1ccccc1	none (no result: Apaf-1 inh, CTSL1 counter, PAD4 FP inh, GSTO1 counter)
O=C(NCC(c1ccccc1)c1ccccc1)[C@H](Cc1ccccc1)NC1(C(=O)NC2CCCCC2)CCCC1	none (no result: Apaf-1 inh, CTSL1 counter, PAD4 FP inh, GSTO1 counter)
Cc1sc(NC(=O)CSc2ncn(-c3ccccc3)n2)nc1-c1ccccc1	none
CN1C(=O)c2cc(NS(=O)(=O)c3ccc(F)cc3)ccc2OC[C@H]2O[C@@H](CC(=O)NCC(F)(F)F)CC[C@@H]21	none (no result: Apaf-1 inh, CTSL1 counter, PAD4 FP inh, GSTO1 counter)
CCN1CCN(CC(=O)Nc2cc(S(=O)(=O)N(CC)c3ccccc3)ccc2Cl)CC1	none (no result: CTSL1 counter, GSTO1 counter)
Cc1cc(C)c(NC(=O)CSc2nc3ncc(Br)cc3[nH]2)c(Cl)c1	none
CN1C(=O)C[C@@](C#N)(C(=O)NCc2ccc3c(c2)OCO3)[C@H]1c1ccccc1	none (no result: Apaf-1 inh, CTSL1 counter, PAD4 FP inh, GSTO1 counter)
CCOC(=O)[C@@]12CCCC=C1N(CCc1ccc(Cl)cc1)C(=O)[C@H]2CC(=O)NCC12CC3CC(CC(C3)C1)C2	none (no result: Apaf-1 inh, CTSL1 counter, PAD4 FP inh, GSTO1 counter)
COc1ccc(N=C2NC(=O)S/C2=C\c2ccc(N(C)C)cc2)cc1	PAD4 FP inh 36 | PAD4 confirm 47
O=C(O)c1[nH]c2ccccc2c1-c1ccccc1	PAD4 FP inh 104 | PAD4 confirm inactive
CCOC(=O)Cc1nnc(NC(=O)CSc2nnc3c(n2)[nH]c2ccccc23)s1	PAD4 FP inh 22 | PAD4 confirm inactive
CCOC(=O)C1CCN(CC(=O)N2CCc3ccccc32)CC1	PAD4 FP inh 38 | PAD4 confirm inactive
O=C(Nc1ccccc1)C(=O)Nc1cccnc1	PAD4 FP inh 18 | PAD4 confirm inactive
O=C(O)c1cccc(Cn2c(Cl)c(/C=N/NC(=O)c3ccccc3Cl)sc2=O)c1	none
Cc1ccc(C)c(-n2nnnc2Sc2nnnn2-c2ccccc2)c1	PAD4 FP inh 18 | PAD4 confirm 25
CCN(CC)S(=O)(=O)c1ccc(C)c(C(=O)Oc2cccc(-c3cnc4ccccc4n3)c2)c1	none
CC1COC(c2cccn2Cc2ccccc2Cl)=N1 (stereo not given)	PAD4 FP inh 45 | PAD4 confirm inactive
CN1CCN(c2ccccc2NC(=O)c2ccc(F)cc2)CC1	none
C#CCOCCOCCOCCNc1nc(N2CCOCC2)nc(N2CCN(C(=O)[C@H](CCC(=O)O)n3cc(C(N)CC(C)C)nn3)CC2)n1 (stereo not given in full)	none (no result: Apaf-1 inh, CTSL1 counter, PAD4 FP inh, GSTO1 counter)
Cc1cc2c(nc1C)CCCN2S(=O)(=O)c1c(C)noc1C	none (no result: Apaf-1 inh, CTSL1 counter, PAD4 FP inh, GSTO1 counter)
Cc1ccc(-c2csc(NC(=O)CSC3=NCCS3)n2)cc1	PAD4 FP inh 20 | PAD4 confirm 16
O=C1C2C3C=CC(CC3)C2C(=O)N1c1ccc(Br)cc1[N+](=O)[O-] (stereo not given)	none
CCOC(=O)N1CC=C2C(C#N)=C(N)C(C#N)(C#N)[C@H](c3ccsc3)[C@H]2C1	none
CCCC(=O)N(Cc1cc(=O)[nH]c2ccccc12)c1ccc(C)cc1	PAD4 FP inh 23 | PAD4 confirm 27
CCN(c1ccccc1)S(=O)(=O)c1cc(NC(=O)Nc2ccccc2C#N)ccc1Cl	none
Cc1cccc(NC(=O)C(CC(C)C)NC(=O)C2CCC(C)CC2)n1 (stereo not given)	PAD4 FP inh 20 | PAD4 confirm inactive

Screening results from PubChem BioAssay.
